Values after ≈ are worked out from the molar mass of the structure shown. Values joined by “and” are separate entries in the source; they are usually repeats but may differ in a detail not shown here. Identical values can stand only once.

Assay [1] has as its system Enterovirus. Nature of the assay: (§1) In vitro anti-rhinovirus activity was measured as maximum testable levels - highest concentration of compound which causes no apparent effect on the cell monolayers. In kind it is functional.
Assay [2] relates to Enterovirus. The assay is described as follows: In vitro anti-rhinovirus activity was measured as mean MIC for five serotypes, HRV-1A, -2, -22, -41, and -50. In kind it is functional. Put shortly: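 Mean of plaque-reduction-assay MICs across five rhinovirus serotypes (HRV-1A, -2, -22, -41, -50), chosen to represent a range of sensitivity to this compound class.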
In assay [3] the test system is Enterovirus. Described as §1. In kind it is functional. This is another data set of the same source.
The subject of assay [4] is Enterovirus. Nature of the assay: Minimum inhibitory concentration against rhinovirus serotype 15. In kind it is functional. In short, it runs like this:
(§2)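 Rhinovirus minimum inhibitory concentration (MIC) determined in a plaque reduction assay in cell culture, testing each serotype separately.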

Assay [5] concerns Enterovirus. The assay is described as follows: Minimum inhibitory concentration against rhinovirus serotype 1A. In kind it is functional. Put shortly: as §2
Assay [6] deals with Enterovirus. Nature of the assay: Minimum inhibitory concentration against rhinovirus serotype 21. In kind it is functional. Put shortly:
as §2

The test system of assay [7] is Enterovirus. Nature of the assay: Minimum inhibitory concentration against rhinovirus serotype 41. Type of assay: functional. Put shortly: as §2
The subject of assay [8] is Enterovirus. The assay is described as follows: Minimum inhibitory concentration against rhinovirus serotype 67. Type of assay: functional. To be noted: Enterovirus; read-out: MIC. In short, it runs like this: as §2
Assay [9] relates to Enterovirus. Nature of the assay: Concentration required to inhibit 80 percent rhinovirus cell culture. Type of assay: functional. Put shortly:
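MIC80 is the concentration that inhibits 80% of the rhinovirus serotypes tested. It is derived from per-serotype MICs measured by plaque reduction assay.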

The subject of assay [10] is Enterovirus. Nature of the assay: Minimum inhibitory concentration against rhinovirus serotype 30. In kind it is functional. Put shortly: as §2
For assay [11], the system named is Enterovirus. The assay is described as follows: Minimum inhibitory concentration against rhinovirus serotype 50. In kind it is functional. In short, it runs like this: as §2
In assay [12] the test system is Enterovirus. The assay is described as follows: Minimum inhibitory concentration against rhinovirus serotype 86. In kind it is functional. In short, it runs like this: as §2
Assay [13] has as its system Enterovirus. Nature of the assay: Minimum inhibitory concentration against rhinovirus serotype 14. Type of assay: functional. Put shortly:
as §2

The test system of assay [14] is Enterovirus. Nature of the assay: Minimum inhibitory concentration against rhinovirus serotype 1B. In kind it is functional. Put shortly:
as §2

The subject of assay [15] is Enterovirus. The assay is described as follows: Minimum inhibitory concentration against rhinovirus serotype 6. The following applies: Enterovirus; read-out: MIC. In kind it is functional. Put shortly: as §2
Assay [16] has as its system Coxsackievirus. The assay is described as follows: In vitro activity against coxsackie A- 11. Type of assay: functional.
The test system of assay [17] is Coxsackievirus. Nature of the assay: In vitro activity against coxsackie A- 21. In kind it is functional.
Assay [18] has as its system Coxsackievirus. Nature of the assay: In vitro activity against coxsackie A-2. Type of assay: functional.
The test system of assay [19] is Coxsackievirus. The assay is described as follows: In vitro activity against coxsackie B-2. In kind it is functional.
Assay [20] relates to Echovirus. Nature of the assay: In vitr oactivity against echovirus-3. Type of assay: functional.
Assay [21] has as its system Echovirus. The assay is described as follows: In vitro activity against echovirus-3. Type of assay: functional.
The subject of assay [22] is Echovirus. Nature of the assay: In vitro activity against echovirus-4. In kind it is functional.
Assay [23] has as its system Echovirus. The assay is described as follows: In vitro activity against echovirus-9 (Barty). Type of assay: functional.
Assay [24] deals with Enterovirus C. The assay is described as follows: In vitro activity against coxsackie A- 4. In kind it is functional.
The test system of assay [25] is Enterovirus C. The assay is described as follows: In vitro activity against polioviurs-1 (Mahoney). In kind it is functional.
Assay [26] deals with Enterovirus C. Nature of the assay: In vitro activity against polioviurs-2 (Lansing). In kind it is functional.
Assay [27] relates to Enterovirus. Nature of the assay: Estimation by using phi 21 in combination with log P of compound 13 determined via RPHPLC-retention time procedure. Type of assay: functional. In short, it runs like this: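 Values estimated by adding substituent π constants to the measured log P of a reference analogue. That reference log P came from reversed-phase HPLC retention times, with mobile phase at pH 7.4 and n = 3.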

Assay [28] deals with Coxsackievirus. Nature of the assay: In vitro activity against coxsackie A- 9. Type of assay: functional.
The subject of assay [29] is Echovirus. Nature of the assay: In vitro activity against echovirus-30.
Assay [30] has as its system Echovirus. Nature of the assay: In vitro activity against echovirus-12.
Assay [31] has as its system Coxsackievirus. Nature of the assay: In vitro activity against coxsackie A- 21.
Assay [32] deals with Echovirus. The assay is described as follows: In vitro activity of the compound against echovirus-12.

`COc1cc(C2=NCCO2)cc(OC)c1OCCCCCc1cc(C)no1`: the MIC in the assay with Enterovirus [1] turned out to be 7.7 µM (≈ 2.88 µg/mL); against Enterovirus [2] it was 9.9 µM (≈ 3.71 µg/mL); with Enterovirus [3], 16.7 µM (≈ 6.25 µg/mL); in the assay with Enterovirus [3] (Enterovirus, read-out: MIC), 33.4 µM (≈ 12.5 µg/mL); in the assay on Enterovirus [4] (Enterovirus, read-out: MIC), 0.6 µM (≈ 0.225 µg/mL); with Enterovirus [5] it was 6.2 µM (≈ 2.32 µg/mL). In addition, the MIC in the assay on Enterovirus [6] (Enterovirus, read-out: MIC) was determined as 13.4 µM (≈ 5.02 µg/mL); against Enterovirus [7] it was 12.6 µM (≈ 4.72 µg/mL); with Enterovirus [8], 14.7 µM (≈ 5.5 µg/mL). The MIC80 against Enterovirus [9] is 13.4 µM (≈ 5.02 µg/mL).

As to `Cc1cc(CCCCCOc2c(Cl)cc(C3=NCCO3)cc2Br)on1`, the MIC in the assay with Enterovirus [1] came out at 0.6 µM (≈ 0.257 µg/mL); against Enterovirus [2], 0.61 µM (≈ 0.261 µg/mL); in the assay with Enterovirus [4] (Enterovirus, read-out: MIC), 0.4 µM (≈ 0.171 µg/mL); against Enterovirus [5], 0.04 µM (≈ 0.0171 µg/mL); in the assay with Enterovirus [6], 0.2 µM (≈ 0.0855 µg/mL); in the assay on Enterovirus [6] (Enterovirus, read-out: MIC), 0.3 µM (≈ 0.128 µg/mL). The MIC in the assay on Enterovirus [10] (Enterovirus, read-out: MIC) came out at 0.08 µM (≈ 0.0342 µg/mL); in the assay with Enterovirus [7] it was 1.8 µM (≈ 0.77 µg/mL); in the assay with Enterovirus [11] it was 0.09 µM (≈ 0.0385 µg/mL); against Enterovirus [12], 0.02 µM (≈ 0.00855 µg/mL). Also, in the assay with Enterovirus [9], the MIC80 amounted to 0.5 µM (≈ 0.214 µg/mL).

For `Cc1cc(CCCCCOc2c(C)cc(C3=NCCO3)cc2Cl)on1`, the MIC was 0.7 µM (≈ 0.254 µg/mL) with Enterovirus [1]; 0.92 µM (≈ 0.334 µg/mL) in the assay on Enterovirus [2]; 0.6 µM (≈ 0.218 µg/mL) against Enterovirus [13]; 0.6 µM (≈ 0.218 µg/mL) with Enterovirus [4] (Enterovirus, read-out: MIC); 0.04 µM (≈ 0.0145 µg/mL) against Enterovirus [5]; 0.6 µM (≈ 0.218 µg/mL) against Enterovirus [14]. For the same compound, the MIC in the assay on Enterovirus [14] (Enterovirus, read-out: MIC) came out at 0.4 µM (≈ 0.145 µg/mL); in the assay on Enterovirus [6] (Enterovirus, read-out: MIC), 0.2 µM (≈ 0.0726 µg/mL); against Enterovirus [7] it was 1.9 µM (≈ 0.689 µg/mL); in the assay on Enterovirus [11] it was 0.7 µM (≈ 0.254 µg/mL); with Enterovirus [15] it was 0.06 µM (≈ 0.0218 µg/mL). The MIC80 against Enterovirus [9] is 0.9 µM (≈ 0.327 µg/mL).

As for `Cc1cc(CCCCCOc2c(Cl)cc(C3=NCCO3)cc2C(C)(C)C)on1`, the MIC with Enterovirus [3] (Enterovirus, read-out: MIC) worked out at 12.4 µM (≈ 5.02 µg/mL).

On to `Cc1cc(CCCCCOc2c(Cl)cc(C3=NCCO3)cc2Cl)on1` [WIN-54954], for which the MIC is 4.8 µM (≈ 1.84 µg/mL) against Coxsackievirus [16]; 0.21 µM (≈ 0.0805 µg/mL) against Coxsackievirus [17]; 8.6 µM (≈ 3.3 µg/mL) against Coxsackievirus [18]; 0.13 µM (≈ 0.0498 µg/mL) against Coxsackievirus [19]; 1.4 µM (≈ 0.537 µg/mL) in the assay with Echovirus [20]; 0.18 µM (≈ 0.069 µg/mL) in the assay with Echovirus [21]. Moreover, the MIC against Echovirus [22] was 0.39 µM (≈ 0.149 µg/mL); in the assay with Echovirus [23], 2.6 µM (≈ 0.997 µg/mL); in the assay with Enterovirus C [24], 1.4 µM (≈ 0.537 µg/mL); against Enterovirus C [25], 0.65 µM (≈ 0.249 µg/mL); with Enterovirus C [26] it was 0.55 µM (≈ 0.211 µg/mL); in the assay on Enterovirus [27], 0.7 µM. The MIC with Enterovirus [2] came out at 0.7 µM (≈ 0.268 µg/mL); in the assay on Enterovirus [4] (Enterovirus, read-out: MIC), 0.3 µM (≈ 0.115 µg/mL); in the assay on Enterovirus [5], 0.02 µM (≈ 0.00767 µg/mL); in the assay with Enterovirus [14] (Enterovirus, read-out: MIC), 0.2 µM (≈ 0.0767 µg/mL); in the assay on Enterovirus [6] (Enterovirus, read-out: MIC) it was 0.3 µM (≈ 0.115 µg/mL); in the assay on Enterovirus [10] (Enterovirus, read-out: MIC), 0.09 µM (≈ 0.0345 µg/mL). Also, the MIC against Enterovirus [7] came to 0.9 µM (≈ 0.345 µg/mL); in the assay on Enterovirus [11], 2.6 µM (≈ 0.997 µg/mL); in the assay on Enterovirus [8], 0.02 µM (≈ 0.00767 µg/mL); with Enterovirus [12], 0.02 µM (≈ 0.00767 µg/mL); against Coxsackievirus [28] it was 13.2 µM (≈ 5.06 µg/mL); in the assay with Echovirus [29], 0.08 µM (≈ 0.0307 µg/mL). Besides, the MIC is 16.2 µM (≈ 6.21 µg/mL) against Echovirus [30], 0.008 µM (≈ 0.00307 µg/mL) with Coxsackievirus [31] and 0.03 µM (≈ 0.0115 µg/mL) against Echovirus [32]. Moreover, the MIC80 against Enterovirus [9] stood at 0.3 µM (≈ 0.115 µg/mL).

In the case of `Cc1cc(CCCCCOc2c(Br)cc(C3=NCCO3)cc2Br)on1`, the MIC with Enterovirus [1] is 0.6 µM (≈ 0.283 µg/mL); in the assay on Enterovirus [2], 0.63 µM (≈ 0.297 µg/mL); with Enterovirus [4] it was 0.04 µM and 0.1 µM; in the assay on Enterovirus [5], 0.1 µM (≈ 0.0472 µg/mL); in the assay with Enterovirus [6] (Enterovirus, read-out: MIC), 0.3 µM (≈ 0.142 µg/mL); in the assay on Enterovirus [10], 0.2 µM (≈ 0.0944 µg/mL). Besides, the MIC in the assay on Enterovirus [10] (Enterovirus, read-out: MIC) was 0.4 µM (≈ 0.189 µg/mL); against Enterovirus [7], 2.1 µM (≈ 0.992 µg/mL). Moreover, the MIC80 against Enterovirus [9] was 1.3 µM (≈ 0.614 µg/mL).
